Test results from ChEMBL document CHEMBL4414649, “Microbial Transformation of Cycloastragenol and Astragenol by Endophytic Fungi Isolated from Astragalus Species” (J Nat Prod, 2019).

Columns and labels:
[1] = target: Telomerase reverse transcriptase (Homo sapiens) (UniProt O14746); experiment: Activation of telomerase activity in human neonatal primary epidermal keratinocytes assessed as fold change at 2 nM after 24 hrs by PCR-based TRAP assay relative to untreated control
Procedure, shortened: (§1)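 HEKn cells from ATCC, grown in dermal basal cell medium with keratinocyte growth supplements. Seeded, medium refreshed next day, then treated 24 h the following day (0.1–30 nM; DMSO control). 2 × 10^5 harvested cells lysed on ice 30 min, lysate spun 16000g 20 min. Telomerase measured by TRAP PCR-ELISA, absorbance at 450 nm (reference ~690 nm). Fold activation versus DMSO-treated cells.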

[2] = target: Telomerase reverse transcriptase (Homo sapiens) (UniProt O14746); experiment: Activation of telomerase activity in human neonatal primary epidermal keratinocytes assessed as fold change at 0.1 to 30 nM after 24 hrs by PCR-based TRAP assay relative to untreated control; procedure, shortened: as §1
[3] = target: Telomerase reverse transcriptase (Homo sapiens) (UniProt O14746); experiment: Activation of telomerase activity in human neonatal primary epidermal keratinocytes assessed as fold change at 0.1 nM after 24 hrs by PCR-based TRAP assay relative to untreated control; procedure, shortened: as §1
[4] = target: Telomerase reverse transcriptase (Homo sapiens) (UniProt O14746); experiment: Activation of telomerase activity in human neonatal primary epidermal keratinocytes assessed as fold change at 0.5 nM after 24 hrs by PCR-based TRAP assay relative to untreated control; procedure, shortened: as §1

Chain of Telomerase reverse transcriptase (Homo sapiens) (O14746 whole entry): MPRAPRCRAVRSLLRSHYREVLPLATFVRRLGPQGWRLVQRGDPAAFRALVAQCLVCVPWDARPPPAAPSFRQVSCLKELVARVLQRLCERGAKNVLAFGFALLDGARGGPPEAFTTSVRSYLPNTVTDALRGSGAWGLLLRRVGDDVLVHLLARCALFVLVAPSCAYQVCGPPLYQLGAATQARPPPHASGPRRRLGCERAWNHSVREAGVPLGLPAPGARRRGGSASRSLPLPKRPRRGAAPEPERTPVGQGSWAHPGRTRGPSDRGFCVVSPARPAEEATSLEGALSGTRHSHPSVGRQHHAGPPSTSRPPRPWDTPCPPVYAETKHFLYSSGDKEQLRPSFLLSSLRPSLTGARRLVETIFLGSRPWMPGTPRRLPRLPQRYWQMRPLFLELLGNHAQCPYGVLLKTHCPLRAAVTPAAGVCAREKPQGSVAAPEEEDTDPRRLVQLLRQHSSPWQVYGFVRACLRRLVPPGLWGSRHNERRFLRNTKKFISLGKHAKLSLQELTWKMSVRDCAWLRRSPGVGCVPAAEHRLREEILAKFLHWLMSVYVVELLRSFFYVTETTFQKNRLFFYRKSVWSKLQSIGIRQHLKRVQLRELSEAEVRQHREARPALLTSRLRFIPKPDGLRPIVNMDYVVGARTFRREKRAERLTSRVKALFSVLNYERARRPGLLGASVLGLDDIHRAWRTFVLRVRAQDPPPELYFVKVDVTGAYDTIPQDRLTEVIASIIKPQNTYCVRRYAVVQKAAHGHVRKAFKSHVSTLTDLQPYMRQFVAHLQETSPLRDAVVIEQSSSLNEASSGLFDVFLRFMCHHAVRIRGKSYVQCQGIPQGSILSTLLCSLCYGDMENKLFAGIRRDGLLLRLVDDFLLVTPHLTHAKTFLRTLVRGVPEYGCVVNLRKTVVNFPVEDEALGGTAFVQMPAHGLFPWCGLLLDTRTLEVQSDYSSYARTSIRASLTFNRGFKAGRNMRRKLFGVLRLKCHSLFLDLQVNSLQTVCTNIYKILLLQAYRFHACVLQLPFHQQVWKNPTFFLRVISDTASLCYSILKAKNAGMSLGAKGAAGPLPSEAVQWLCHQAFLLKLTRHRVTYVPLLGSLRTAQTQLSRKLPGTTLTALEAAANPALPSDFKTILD

Row | Compound | fold change (FC) [1] | fold change (FC) [2] | fold change (FC) [3] | fold change (FC) [4]
1 | CC(C)(O)[C@@H]1CC[C@](C)([C@H]2[C@@H](O)C[C@@]3(C)[C@@H]4C[C@H](O)[C@H]5C(C)(C)C(=O)CC[C@@]56C[C@@]46[C@@H](O)C[C@]23C)O1 | – | 1.5 to 5.2 | – | –
2 | CC(C)(O)[C@@H]1CC[C@](C)([C@H]2[C@@H](O)C[C@@]3(C)[C@@H]4C[C@H](O)[C@H]5C(C)(C)[C@@H](O)CC[C@]5(C)C4=C[C@H](O)[C@]23C)O1 | – | 1.5 to 5.2 | 3.8 | –
3 | CC(C)(O)[C@@H]1CC[C@](C)([C@H]2[C@@H](O)C[C@@]3(CO)[C@@H]4C[C@H](O)[C@H]5C(C)(C)C(=O)CC[C@@]56C[C@@]46CC[C@]23C)O1 | – | 1.5 to 5.2 | 3.5 | –

Continued, values first:

Row | fold change (FC) [1] | fold change (FC) [2] | fold change (FC) [3] | fold change (FC) [4] | Compound
4 | 5.2 | 1.5 to 5.2 | 1.5 | – | CC(C)(O)[C@@H]1CC[C@](C)([C@H]2[C@@H](O)C[C@@]3(C)[C@@H]4C[C@H](O)[C@H]5C(C)(C)[C@@H](O)CC[C@@]56C[C@@]46CC[C@]23C)O1
5 | – | 1.5 to 5.2 | – | 5 | CC(C)(O)[C@@H]1CC[C@](C)([C@H]2[C@@H](O)C[C@@]3(C)[C@@H]4C[C@H](O)[C@H]5C(C)(C)[C@@H](O)CC[C@@]56C[C@@]46C[C@H](O)[C@]23C)O1
